In ChEMBL document CHEMBL4689842, “EUbOPEN Chemogenomics Library wave 1” (2021):

Test system: Fibroblast
Experiment: Multiplex assay against human fibroblast
Type: toxicity, cell-based
Method in brief: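 Per cents of healthy-nucleus cells form the tubulin, mitochondrial-mass and membrane-permeability phenotype values. Live cells were stained at seeding with Hoechst33342, BioTracker Green Microtubule Cytoskeleton Dye, MitoTracker Red and Annexin V Alexa Fluor 680. After compound addition they were imaged on a CQ1 microscope at 37°C and 5% CO2, and CellPathfinder machine-learning gating split them into Hoechst high-intensity objects or normal cells, normal cells into healthy, pyknosed or fragmented nuclei, and pyknosed cells into mitotic or apoptotic.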

[1] = 12 h, 1 µM, compound concentration 1 uM, replicate 1
[2] = 12 h, 1 µM, compound concentration 1 uM, replicate 2
[3] = 12 h, 10 µM, compound concentration 10 uM, replicate 1
[4] = 12 h, 10 µM, compound concentration 10 uM, replicate 2
[5] = 24 h, 1 µM, compound concentration 1 uM, replicate 1
[6] = 24 h, 1 µM, compound concentration 1 uM, replicate 2
[7] = 24 h, 10 µM, compound concentration 10 uM, replicate 1
[8] = 24 h, 10 µM, compound concentration 10 uM, replicate 2
[9] = 48 h, 1 µM, compound concentration 1 uM, replicate 1
[10] = 48 h, 1 µM, compound concentration 1 uM, replicate 2
[11] = 48 h, 10 µM, compound concentration 10 uM, replicate 1
[12] = 48 h, 10 µM, compound concentration 10 uM, replicate 2

SMILES: O=C(Nc1ccc(Cl)cc1)Nc1cccc(-c2cccc(N3CCCC3)n2)c1
- Population Apoptotic (%) [1]: 45%
- Population Fragmented Nuclei (%) [1]: 32%
- Population Healthy Nuclei (%) [1]: 41%
- Population Hoechst High Intensity Objects (%) [1]: 18%
- Population Membrane Permeable-Phenotype (%) [1]: 43%
- Population Mitochondria Different-Phenotype (%) [1]: 5%
- Population Mitotic Cells (%) [1]: 54%
- Population Normal (%) [1]: 81%
- Population Pyknosed Nuclei (%) [1]: 26%
- Population Tubulin-Different-Phenotype (%) [1]: 35%
- Total Cell Count [1]: 110
- Population Apoptotic (%) [2]: 25%
- Population Fragmented Nuclei (%) [2]: 17%
- Population Healthy Nuclei (%) [2]: 76%
- Population Hoechst High Intensity Objects (%) [2]: 7%
- Population Membrane Permeable-Phenotype (%) [2]: 10%
- Population Mitochondria Different-Phenotype (%) [2]: 8%
- Population Mitotic Cells (%) [2]: 75%
- Population Normal (%) [2]: 92%
- Population Pyknosed Nuclei (%) [2]: 6%
- Population Tubulin-Different-Phenotype (%) [2]: 12%
- Total Cell Count [2]: 83
- Population Apoptotic (%) [3]: 66%
- Population Fragmented Nuclei (%) [3]: 21%
- Population Healthy Nuclei (%) [3]: 23%
- Population Hoechst High Intensity Objects (%) [3]: 35%
- Population Membrane Permeable-Phenotype (%) [3]: 40%
- Population Mitochondria Different-Phenotype (%) [3]: 0%
- Population Mitotic Cells (%) [3]: 34%
- Population Normal (%) [3]: 64%
- Population Pyknosed Nuclei (%) [3]: 54%
- Population Tubulin-Different-Phenotype (%) [3]: 54%
- Total Cell Count [3]: 142
- Population Apoptotic (%) [4]: 72%
- Population Fragmented Nuclei (%) [4]: 3%
- Population Healthy Nuclei (%) [4]: 78%
- Population Hoechst High Intensity Objects (%) [4]: 7%
- Population Membrane Permeable-Phenotype (%) [4]: 69%
- Population Mitochondria Different-Phenotype (%) [4]: 7%
- Population Mitotic Cells (%) [4]: 27%
- Population Normal (%) [4]: 92%
- Population Pyknosed Nuclei (%) [4]: 17%
- Population Tubulin-Different-Phenotype (%) [4]: 74%
- Total Cell Count [4]: 69
- Population Apoptotic (%) [5]: 50%
- Population Fragmented Nuclei (%) [5]: 31%
- Population Healthy Nuclei (%) [5]: 52%
- Population Hoechst High Intensity Objects (%) [5]: 13%
- Population Membrane Permeable-Phenotype (%) [5]: 23%
- Population Mitochondria Different-Phenotype (%) [5]: 0%
- Population Mitotic Cells (%) [5]: 50%
- Population Normal (%) [5]: 86%
- Population Pyknosed Nuclei (%) [5]: 15%
- Population Tubulin-Different-Phenotype (%) [5]: 42%
- Total Cell Count [5]: 103
- Population Apoptotic (%) [6]: 20%
- Population Fragmented Nuclei (%) [6]: 18%
- Population Healthy Nuclei (%) [6]: 75%
- Population Hoechst High Intensity Objects (%) [6]: 6%
- Population Membrane Permeable-Phenotype (%) [6]: 7%
- Population Mitochondria Different-Phenotype (%) [6]: 3%
- Population Mitotic Cells (%) [6]: 80%
- Population Normal (%) [6]: 93%
- Population Pyknosed Nuclei (%) [6]: 6%
- Population Tubulin-Different-Phenotype (%) [6]: 12%
- Total Cell Count [6]: 94
- Population Apoptotic (%) [7]: 91%
- Population Fragmented Nuclei (%) [7]: 17%
- Population Healthy Nuclei (%) [7]: 24%
- Population Hoechst High Intensity Objects (%) [7]: 31%
- Population Membrane Permeable-Phenotype (%) [7]: 45%
- Population Mitochondria Different-Phenotype (%) [7]: 33%
- Population Mitotic Cells (%) [7]: 8%
- Population Normal (%) [7]: 68%
- Population Pyknosed Nuclei (%) [7]: 58%
- Population Tubulin-Different-Phenotype (%) [7]: 50%
- Total Cell Count [7]: 145
- Population Apoptotic (%) [8]: 72%
- Population Fragmented Nuclei (%) [8]: 13%
- Population Healthy Nuclei (%) [8]: 54%
- Population Hoechst High Intensity Objects (%) [8]: 25%
- Population Membrane Permeable-Phenotype (%) [8]: 46%
- Population Mitochondria Different-Phenotype (%) [8]: 15%
- Population Mitotic Cells (%) [8]: 27%
- Population Normal (%) [8]: 74%
- Population Pyknosed Nuclei (%) [8]: 31%
- Population Tubulin-Different-Phenotype (%) [8]: 46%
- Total Cell Count [8]: 81
- Population Apoptotic (%) [9]: 55%
- Population Fragmented Nuclei (%) [9]: 40%
- Population Healthy Nuclei (%) [9]: 51%
- Population Hoechst High Intensity Objects (%) [9]: 14%
- Population Membrane Permeable-Phenotype (%) [9]: 33%
- Population Mitochondria Different-Phenotype (%) [9]: 1%
- Population Mitotic Cells (%) [9]: 44%
- Population Normal (%) [9]: 85%
- Population Pyknosed Nuclei (%) [9]: 7%
- Population Tubulin-Different-Phenotype (%) [9]: 28%
- Total Cell Count [9]: 135
- Population Apoptotic (%) [10]: 0%
- Population Fragmented Nuclei (%) [10]: 28%
- Population Healthy Nuclei (%) [10]: 70%
- Population Hoechst High Intensity Objects (%) [10]: 12%
- Population Membrane Permeable-Phenotype (%) [10]: 22%
- Population Mitotic Cells (%) [10]: 100%
- Population Normal (%) [10]: 87%
- Population Pyknosed Nuclei (%) [10]: 1%
- Population Tubulin-Different-Phenotype (%) [10]: 34%
- Total Cell Count [10]: 107
- Population Apoptotic (%) [11]: 94%
- Population Fragmented Nuclei (%) [11]: 19%
- Population Healthy Nuclei (%) [11]: 17%
- Population Hoechst High Intensity Objects (%) [11]: 45%
- Population Membrane Permeable-Phenotype (%) [11]: 35%
- Population Mitochondria Different-Phenotype (%) [11]: 28%
- Population Mitotic Cells (%) [11]: 5%
- Population Normal (%) [11]: 54%
- Population Pyknosed Nuclei (%) [11]: 63%
- Population Tubulin-Different-Phenotype (%) [11]: 50%
- Total Cell Count [11]: 151
- Population Apoptotic (%) [12]: 95%
- Population Fragmented Nuclei (%) [12]: 16%
- Population Healthy Nuclei (%) [12]: 9%
- Population Hoechst High Intensity Objects (%) [12]: 63%
- Population Membrane Permeable-Phenotype (%) [12]: 27%
- Population Mitochondria Different-Phenotype (%) [12]: 18%
- Population Mitotic Cells (%) [12]: 4%
- Population Normal (%) [12]: 36%
- Population Pyknosed Nuclei (%) [12]: 73%
- Population Tubulin-Different-Phenotype (%) [12]: 36%
- Total Cell Count [12]: 325
